Assay results of several laboratories.
Compare with care: the assays were run in different laboratories.
Target: Serine/threonine-protein kinase 17A (STK17A, Homo sapiens, UniProt Q9UEE5)
Sequence (Q9UEE5 1-414, as in one of the studies): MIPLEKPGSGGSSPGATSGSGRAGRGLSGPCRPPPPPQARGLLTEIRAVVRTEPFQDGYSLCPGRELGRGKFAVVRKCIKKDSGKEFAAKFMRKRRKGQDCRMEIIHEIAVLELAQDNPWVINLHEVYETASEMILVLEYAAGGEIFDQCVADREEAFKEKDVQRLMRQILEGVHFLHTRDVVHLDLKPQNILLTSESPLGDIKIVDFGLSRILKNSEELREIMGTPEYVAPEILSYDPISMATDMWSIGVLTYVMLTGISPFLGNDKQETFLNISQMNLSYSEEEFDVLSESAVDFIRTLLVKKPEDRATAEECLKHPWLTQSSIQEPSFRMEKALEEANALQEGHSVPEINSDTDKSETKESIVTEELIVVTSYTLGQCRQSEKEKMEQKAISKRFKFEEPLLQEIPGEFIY

Structure (SMILES)	read-out	action	technique	concentration	endpoint	value
CC(C)S(=O)(=O)c1ccc2nccc(Nc3ccc4sc(C5CCCC5)nc4c3)c2c1	enzyme activity	inhibitor	–	1 µM	activity vs control	108%
Cc1cc(O)c(-c2ccc([C@@H](C)CN(C)C)cc2)c2c1[nH]c(=O)c1sccc12	cell-free assay	inhibitor	–	0.1 µM	inhibition	3.3%
COc1ccc2oc(-c3ccc4nc(N)oc4c3)c/c(=N\c3ccccc3NC(=O)CCN)c2c1	binding	–	–	1 µM	remaining binding	89%
C=CC(=O)N1CCC[C@@H](n2nc(-c3ccc(Oc4ccccc4)cc3)c3c(N)ncnc32)C1	enzyme activity	inhibitor	–	1 µM	inhibition	8%
COc1ccc2[nH]c3c4[nH]c5ccc(OC)cc5c4c4c(c3c2c1)C(=O)NC4=O	binding	–	–	1 µM	remaining binding	0.4%
CC#CC(=O)N1CCC[C@H]1c1nc(-c2ccc(C(=O)Nc3ccccn3)cc2)c2c(N)nccn12	enzyme activity	inhibitor	–	1 µM	inhibition	0%
Cc1ccc(NC(=O)c2ccnc(C(F)(F)F)c2)cc1-c1cc(OCCO)nc(N2CCOCC2)c1	binding	–	–	1 µM	remaining binding	91%
CCCCC(=O)Nc1ccc(-c2ccc3ncn(CCC)c(=O)c3c2)cn1	binding	–	competition with immobilised ligand	0.5 µM	remaining binding	100%
